According to ChEMBL document CHEMBL1151705, “Novel azalides derived from 16-membered macrolides. Part II: Isolation of the linear 9-formylcarboxylic acid and its sequential macrocyclization with an amino alcohol or an azidoamine” (2008):
Converted amounts (≈) assume the structure as drawn.

Columns and labels:
Format in all cases: functional
[1] = tested on: Haemophilus influenzae; test: Antimicrobial activity against drug-susceptible Haemophilus influenzae 4 after 20 hrs by agar dilution method; details: Haemophilus influenzae, 20 h; read-out: MIC
How it was run: (§1)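 Streptococci, H. influenzae and M. catarrhalis were precultured on blood agar plates. Suspensions of about 10⁶ CFU/ml were inoculated onto sensitivity disk agar supplemented with 5% horse blood and incubated at 37 °C for 20 h. MIC was read as the lowest drug concentration with no visible growth.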

[2] = tested on: Streptococcus pyogenes; test: Antimicrobial activity against Streptococcus pyogenes 2 constitutively expressing ermB after 20 hrs by agar dilution method; how it was run: as §1
[3] = tested on: Streptococcus pneumoniae; test: Antimicrobial activity against drug-susceptible Streptococcus pneumoniae DP1 Type1 after 20 hrs by agar dilution method; details: Streptococcus pneumoniae, 20 h; read-out: MIC; how it was run: as §1
[4] = tested on: Streptococcus pneumoniae; test: Antimicrobial activity against Streptococcus pneumoniae 7 expressing inducible ermB after 20 hrs by agar dilution method; details: Streptococcus pneumoniae, 20 h; read-out: MIC; how it was run: as §1
[5] = tested on: Streptococcus pyogenes; test: Antimicrobial activity against drug-susceptible Streptococcus pyogenes 1 after 20 hrs by agar dilution method; details: Streptococcus pyogenes, 20 h; read-out: MIC; how it was run: as §1
[6] = tested on: Staphylococcus aureus; test: Antimicrobial activity against drug-susceptible Staphylococcus aureus 2 after 20 hrs by agar dilution method; details: Staphylococcus aureus, 20 h; read-out: MIC
How it was run: (§2)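 Agar dilution MIC. S. aureus seed culture was grown in sensitivity test broth. Cell suspension (about 10⁶ CFU/ml) was inoculated onto sensitivity disk agar with 5% horse blood and incubated at 37 °C for 20 h. MIC was the lowest drug concentration that prevented visible growth.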

[7] = tested on: Moraxella catarrhalis; test: Antimicrobial activity against drug-susceptible Moraxella catarrhalis 2 after 20 hrs by agar dilution method; details: Moraxella catarrhalis, 20 h; read-out: MIC; how it was run: as §1
[8] = tested on: Moraxella catarrhalis; test: Antimicrobial activity against drug-susceptible Moraxella catarrhalis 1 after 20 hrs by agar dilution method; details: Moraxella catarrhalis, 20 h; read-out: MIC; how it was run: as §1
[9] = tested on: Staphylococcus aureus; test: Antimicrobial activity against Staphylococcus aureus 6 expressing inducible ermB after 20 hrs by agar dilution method; how it was run: as §2
[10] = tested on: Staphylococcus aureus; test: Antimicrobial activity against Staphylococcus aureus 4 constitutively expressing ermA after 20 hrs by agar dilution method; how it was run: as §2
[11] = tested on: Streptococcus pneumoniae; test: Antimicrobial activity against Streptococcus pneumoniae 8 expressing inducible ermB after 20 hrs by agar dilution method; details: Streptococcus pneumoniae, 20 h; read-out: MIC; how it was run: as §1
[12] = tested on: Staphylococcus aureus; test: Antimicrobial activity against Staphylococcus aureus 5 expressing inducible ermB after 20 hrs by agar dilution method; details: Staphylococcus aureus, 20 h; read-out: MIC; how it was run: as §2
[13] = tested on: Haemophilus influenzae; test: Antimicrobial activity against drug-susceptible Haemophilus influenzae 3 after 20 hrs by agar dilution method; details: Haemophilus influenzae, 20 h; read-out: MIC; how it was run: as §1
[14] = tested on: Streptococcus pneumoniae; test: Antimicrobial activity against Streptococcus pneumoniae 5 constitutively expressing ermB/mefA after 20 hrs by agar dilution method; details: Streptococcus pneumoniae, 20 h; read-out: MIC; how it was run: as §1
[15] = tested on: Haemophilus influenzae; test: Antimicrobial activity against drug-susceptible Haemophilus influenzae 1 after 20 hrs by agar dilution method; details: Haemophilus influenzae, 20 h; read-out: MIC; how it was run: as §1
[16] = tested on: Staphylococcus aureus; test: Antimicrobial activity against drug-susceptible Staphylococcus aureus 209P JC-1 after 20 hrs by agar dilution method; details: Staphylococcus aureus, 209P, 20 h; read-out: MIC; how it was run: as §2
[17] = tested on: Streptococcus pyogenes; test: Antimicrobial activity against Streptococcus pyogenes 3 expressing mefA after 20 hrs by agar dilution method; details: Streptococcus pyogenes, 20 h; read-out: MIC; how it was run: as §1
[18] = tested on: Haemophilus influenzae; test: Antimicrobial activity against drug-susceptible Haemophilus influenzae 2 after 20 hrs by agar dilution method; details: Haemophilus influenzae, 20 h; read-out: MIC; how it was run: as §1
[19] = tested on: Streptococcus pneumoniae; test: Antimicrobial activity against Streptococcus pneumoniae 4 constitutively expressing ermB after 20 hrs by agar dilution method; details: Streptococcus pneumoniae, 20 h; read-out: MIC; how it was run: as §1
[20] = tested on: Streptococcus pneumoniae; test: Antimicrobial activity against Streptococcus pneumoniae 9 expressing mefA after 20 hrs by agar dilution method; details: Streptococcus pneumoniae, 20 h; read-out: MIC; how it was run: as §1
[21] = tested on: Streptococcus pneumoniae; test: Antimicrobial activity against Streptococcus pneumoniae 6 constitutively expressing ermB after 20 hrs by agar dilution method; details: Streptococcus pneumoniae, 20 h; read-out: MIC; how it was run: as §1
[22] = tested on: Streptococcus pneumoniae; test: Antimicrobial activity against Streptococcus pneumoniae 10 expressing mefA after 20 hrs by agar dilution method; details: Streptococcus pneumoniae, 20 h; read-out: MIC; how it was run: as §1
[23] = tested on: Staphylococcus aureus; test: Antimicrobial activity against drug-susceptible Staphylococcus aureus 3 after 20 hrs by agar dilution method; details: Staphylococcus aureus, 20 h; read-out: MIC; how it was run: as §2
[24] = tested on: Streptococcus pneumoniae; test: Antimicrobial activity against drug-susceptible Streptococcus pneumoniae 2 after 20 hrs by agar dilution method; details: Streptococcus pneumoniae, 20 h; read-out: MIC; how it was run: as §1
[25] = tested on: Streptococcus pneumoniae; test: Antimicrobial activity against drug-susceptible Streptococcus pneumoniae 3 after 20 hrs by agar dilution method; details: Streptococcus pneumoniae, 20 h; read-out: MIC; how it was run: as §1

Compound | MIC [1] | MIC [2] | MIC [3] | MIC [4] | MIC [5] | MIC [6] | MIC [7] | MIC [8] | MIC [9] | MIC [10] | MIC [11] | MIC [12] | MIC [13] | MIC [14] | MIC [15] | MIC [16] | MIC [17] | MIC [18] | MIC [19] | MIC [20] | further results
CCOC(=O)[C@H]1[C@H](C)O[C@@H](O[C@H]2[C@H](N(C)C)[C@@H](O)[C@H](O[C@H]3[C@@H](CC=O)C[C@@H](C)[C@@H](O)CN(C)CC(/C=C/Cc4cccc5cccnc45)CCOC(=O)C[C@@H](OC(=O)CC)[C@@H]3OC)O[C@@H]2C)C[C@]1(C)O (stereo not given in full) | 8 µg/mL (≈ 8.11 µM) | > 128 µg/mL | 0.015 µg/mL (≈ 0.0152 µM) | 8 µg/mL (≈ 8.11 µM) | 0.06 µg/mL (≈ 0.0608 µM) | 0.5 µg/mL (≈ 0.507 µM) | 2 µg/mL (≈ 2.03 µM) | 1 µg/mL (≈ 1.01 µM) | 0.5 µg/mL (≈ 0.507 µM) | > 128 µg/mL | 8 µg/mL (≈ 8.11 µM) | 0.25 µg/mL (≈ 0.253 µM) | 8 µg/mL (≈ 8.11 µM) | 128 µg/mL (≈ 130 µM) | 32 µg/mL (≈ 32.4 µM) | 0.25 µg/mL (≈ 0.253 µM) | 0.25 µg/mL (≈ 0.253 µM) | 2 µg/mL (≈ 2.03 µM) | 128 µg/mL (≈ 130 µM) | 0.03 µg/mL (≈ 0.0304 µM) | MIC [21]: 128 µg/mL (≈ 130 µM); MIC [22]: 0.03 µg/mL (≈ 0.0304 µM); MIC [23]: 0.25 µg/mL (≈ 0.253 µM); MIC [24]: 0.015 µg/mL (≈ 0.0152 µM); MIC [25]: 0.015 µg/mL (≈ 0.0152 µM)
CCOC(=O)[C@H]1[C@H](C)O[C@@H](O[C@H]2[C@H](N(C)C)[C@@H](O)[C@H](O[C@H]3[C@@H](CC=O)C[C@@H](C)[C@@H](O)CN(C)CC(/C=C\Cc4cnc5ccccc5c4)CCOC(=O)C[C@@H](OC(=O)CC)[C@@H]3OC)O[C@@H]2C)C[C@@]1(C)O (stereo not given in full) | 16 µg/mL (≈ 16.2 µM) | > 64 µg/mL | 0.06 µg/mL (≈ 0.0608 µM) | 8 µg/mL (≈ 8.11 µM) | 0.13 µg/mL (≈ 0.132 µM) | 1 µg/mL (≈ 1.01 µM) | 2 µg/mL (≈ 2.03 µM) | 2 µg/mL (≈ 2.03 µM) | 1 µg/mL (≈ 1.01 µM) | > 64 µg/mL | 8 µg/mL (≈ 8.11 µM) | 0.25 µg/mL (≈ 0.253 µM) | 16 µg/mL (≈ 16.2 µM) | > 64 µg/mL | > 64 µg/mL | 0.5 µg/mL (≈ 0.507 µM) | 0.5 µg/mL (≈ 0.507 µM) | 8 µg/mL (≈ 8.11 µM) | > 64 µg/mL | 0.13 µg/mL (≈ 0.132 µM) | MIC [21]: > 64 µg/mL; MIC [22]: 0.13 µg/mL (≈ 0.132 µM); MIC [23]: 0.25 µg/mL (≈ 0.253 µM); MIC [24]: 0.25 µg/mL (≈ 0.253 µM); MIC [25]: 0.13 µg/mL (≈ 0.132 µM)
CCOC(=O)[C@H]1[C@H](C)O[C@@H](O[C@H]2[C@H](N(C)C)[C@@H](O)[C@H](O[C@H]3[C@@H](CC=O)C[C@@H](C)[C@@H](O)CN(C)CC(/C=C/Cc4ccc5ncccc5c4)CCOC(=O)C[C@@H](OC(=O)CC)[C@@H]3OC)O[C@@H]2C)C[C@@]1(C)O (stereo not given in full) | 8 µg/mL (≈ 8.11 µM) | > 128 µg/mL | 0.015 µg/mL (≈ 0.0152 µM) | 2 µg/mL (≈ 2.03 µM) | 0.03 µg/mL (≈ 0.0304 µM) | 0.25 µg/mL (≈ 0.253 µM) | 1 µg/mL (≈ 1.01 µM) | 1 µg/mL (≈ 1.01 µM) | 0.25 µg/mL (≈ 0.253 µM) | > 128 µg/mL | 2 µg/mL (≈ 2.03 µM) | 0.13 µg/mL (≈ 0.132 µM) | 8 µg/mL (≈ 8.11 µM) | > 128 µg/mL | 32 µg/mL (≈ 32.4 µM) | 0.13 µg/mL (≈ 0.132 µM) | 0.25 µg/mL (≈ 0.253 µM) | 2 µg/mL (≈ 2.03 µM) | > 128 µg/mL | 0.015 µg/mL (≈ 0.0152 µM) | MIC [21]: 128 µg/mL (≈ 130 µM); MIC [22]: 0.015 µg/mL (≈ 0.0152 µM); MIC [23]: 0.13 µg/mL (≈ 0.132 µM); MIC [24]: 0.03 µg/mL (≈ 0.0304 µM); MIC [25]: 0.015 µg/mL (≈ 0.0152 µM)
CCOC(=O)[C@H]1[C@H](C)O[C@@H](O[C@H]2[C@H](N(C)C)[C@@H](O)[C@H](O[C@H]3[C@@H](CC=O)C[C@@H](C)[C@@H](O)CN(C)CC(/C=C/Cc4cncc5ccccc45)CCOC(=O)C[C@@H](OC(=O)CC)[C@@H]3OC)O[C@@H]2C)C[C@@]1(C)O (stereo not given in full) | 8 µg/mL (≈ 8.11 µM) | > 128 µg/mL | 0.015 µg/mL (≈ 0.0152 µM) | 8 µg/mL (≈ 8.11 µM) | 0.03 µg/mL (≈ 0.0304 µM) | 0.5 µg/mL (≈ 0.507 µM) | 1 µg/mL (≈ 1.01 µM) | 1 µg/mL (≈ 1.01 µM) | 0.25 µg/mL (≈ 0.253 µM) | > 128 µg/mL | 8 µg/mL (≈ 8.11 µM) | 0.13 µg/mL (≈ 0.132 µM) | 8 µg/mL (≈ 8.11 µM) | 128 µg/mL (≈ 130 µM) | 32 µg/mL (≈ 32.4 µM) | 0.25 µg/mL (≈ 0.253 µM) | 0.25 µg/mL (≈ 0.253 µM) | 2 µg/mL (≈ 2.03 µM) | 128 µg/mL (≈ 130 µM) | 0.015 µg/mL (≈ 0.0152 µM) | MIC [21]: 128 µg/mL (≈ 130 µM); MIC [22]: 0.03 µg/mL (≈ 0.0304 µM); MIC [23]: 0.13 µg/mL (≈ 0.132 µM); MIC [24]: 0.03 µg/mL (≈ 0.0304 µM); MIC [25]: 0.015 µg/mL (≈ 0.0152 µM)
